Measured values taken from ChEMBL document CHEMBL1123883, “Structure-activity relationships in the 2-arylcarbapenem series: synthesis of 1-methyl-2-arylcarbapenems” (1987).
≈ marks a conversion by molar mass, not a printed value.

Assays:
[1] = tested on: Enterococcus; test: Antibiotic activity was determined against Enterococcus (3); assay type: functional
In short: (§1)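 Inhibitory concentrations against the strains of each species were expressed as a ratio to the inhibitory concentration of thienamycin, the reference carbapenem, in the same strains.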

[2] = tested on: Klebsiella sp.; test: Antibiotic activity was determined against Klebsiella species (5); assay type: functional; in short: as §1
[3] = tested on: Proteus; test: Antibiotic activity was determined against Proteus species (5); assay type: functional, Proteus sp.; in short: as §1
[4] = tested on: Staphylococcus aureus; test: Antibiotic activity was determined against Staphylococcus aureus (5); assay type: functional; in short: as §1
[5] = tested on: Serratia; test: Antibiotic activity was determined against Serratia species (2); assay type: functional; in short: as §1
[6] = tested on: Enterobacter; test: Antibiotic activity was determined against Enterobacter species (6); assay type: functional; in short: as §1
[7] = tested on: Escherichia coli; test: Antibiotic activity was determined against Escherichia coli(5); assay type: functional; in short: as §1
[8] = tested on: Pseudomonas aeruginosa; test: Antibiotic activity was determined against Pseudomonas aeruginosa (5); assay type: functional; in short: as §1
[9] = molecular target: T1, Dipeptidase 1 (Homo sapiens) (UniProt P16444); test: Susceptibility to mammalian dehydropeptidase DHP-1 relative to thienamycin
T1 sequence (whole entry): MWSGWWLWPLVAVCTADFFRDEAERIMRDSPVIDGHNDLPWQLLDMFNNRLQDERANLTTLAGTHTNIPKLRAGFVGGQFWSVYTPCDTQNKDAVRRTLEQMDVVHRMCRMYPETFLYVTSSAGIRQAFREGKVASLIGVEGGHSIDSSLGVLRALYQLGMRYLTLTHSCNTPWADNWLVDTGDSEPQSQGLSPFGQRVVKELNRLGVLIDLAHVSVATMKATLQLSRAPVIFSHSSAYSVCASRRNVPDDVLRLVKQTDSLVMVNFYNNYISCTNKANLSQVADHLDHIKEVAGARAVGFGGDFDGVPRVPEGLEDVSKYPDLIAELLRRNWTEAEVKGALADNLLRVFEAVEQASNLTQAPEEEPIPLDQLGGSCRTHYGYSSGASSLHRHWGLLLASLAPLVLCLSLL

Q: What does the source list for `C[C@@H](O)[C@H]1C(=O)N2C(C(=O)O)=C(c3ccc(CN)nc3)[C@H](C)[C@H]12`?
A: MIC [1]: 2.8 µg/mL (≈ 8.82 µM); MIC [2]: 2.8 µg/mL (≈ 8.82 µM); MIC [3]: 2.5 µg/mL (≈ 7.88 µM); MIC [4]: 0.5 µg/mL (≈ 1.58 µM); MIC [5]: 3.2 µg/mL (≈ 10.1 µM); MIC [6]: 3.5 µg/mL (≈ 11 µM); MIC [7]: 1.5 µg/mL (≈ 4.73 µM); MIC [8]: 0.08 µg/mL (≈ 0.252 µM); Relative susceptibility [9]: 0.16

Q: For `C[C@@H](O)[C@H]1C(=O)N2C(C(=O)[O-])=C(c3cccnc3)[C@H](C)[C@H]12.[K+]`, which MIC [1] is on record?
A: 2.5 µg/mL

Q: And the MIC [2]?
A: 7 µg/mL

Q: And the MIC [3]?
A: 7 µg/mL

Q: What about the MIC [4] of the same compound?
A: 1 µg/mL

Q: And the MIC [5]?
A: 13 µg/mL

Q: And the MIC [6]?
A: 13 µg/mL

Q: And the MIC [7]?
A: 12 µg/mL

Q: And the MIC [8]?
A: 0.05 µg/mL

Q: And the Relative susceptibility [9]?
A: 0.7

Q: Which results are given for `C[C@@H](O)[C@H]1C(=O)N2C(C(=O)O)=C(SCCN)C[C@H]12` [THIENAMYCIN]?
A: MIC [1]: 5 µg/mL (≈ 18.4 µM); MIC [2]: 1.3 µg/mL (≈ 4.77 µM); MIC [3]: 7.5 µg/mL (≈ 27.5 µM); MIC [4]: 0.04 µg/mL (≈ 0.147 µM); MIC [5]: 2.5 µg/mL (≈ 9.18 µM); MIC [6]: 1.4 µg/mL (≈ 5.14 µM); MIC [7]: 0.3 µg/mL (≈ 1.1 µM); MIC [8]: 5.8 µg/mL (≈ 21.3 µM); Relative susceptibility [9]: 1

Q: How did the MIC [1] turn out when `C[C@@H]1C(c2cccnc2)=C(C(=O)[O-])N2C(=O)[C@H]([C@@H](C)O)[C@@H]12.[K+]` was run?
A: 0.15 µg/mL

Q: What about the MIC [2] of the same compound?
A: 2.5 µg/mL

Q: What about the MIC [3] of the same compound?
A: 2.5 µg/mL

Q: What about the MIC [4] of the same compound?
A: 0.15 µg/mL

Q: What about the MIC [5] of the same compound?
A: 22 µg/mL

Q: What about the MIC [6] of the same compound?
A: 5 µg/mL

Q: And the MIC [7]?
A: 3.5 µg/mL

Q: What about the MIC [8] of the same compound?
A: 0.03 µg/mL

Q: What about the Relative susceptibility [9] of the same compound?
A: 0.1

Q: Which results are given for `C[C@@H](O)[C@H]1C(=O)N2C(C(=O)[O-])=C(c3ccccc3)C[C@H]12.[K+]`?
A: MIC [1]: 5.7 µg/mL; MIC [2]: 1.4 µg/mL; MIC [3]: 10 µg/mL; MIC [4]: 0.5 µg/mL; MIC [5]: 10 µg/mL; MIC [6]: 4.6 µg/mL; MIC [7]: 2.5 µg/mL; MIC [8]: 0.03 µg/mL; Relative susceptibility [9]: 0.2

Q: With `CC(O)[C@H]1C(=O)N2C(C(=O)O)=C(c3ccc(CN)cc3)C[C@H]12` (stereo not given in full) as the compound, how does the MIC [1] read?
A: 9.2 µg/mL (≈ 30.4 µM)

Q: What about the MIC [2] of the same compound?
A: 3.2 µg/mL (≈ 10.6 µM)

Q: And the MIC [3]?
A: 6.5 µg/mL (≈ 21.5 µM)

Q: What about the MIC [4] of the same compound?
A: 1.5 µg/mL (≈ 4.96 µM)

Q: And the MIC [5]?
A: 5.3 µg/mL (≈ 17.5 µM)

Q: And the MIC [6]?
A: 11 µg/mL (≈ 36.4 µM)

Q: What about the MIC [7] of the same compound?
A: 3.5 µg/mL (≈ 11.6 µM)

Q: What about the MIC [8] of the same compound?
A: 0.3 µg/mL (≈ 0.992 µM)

Q: Which Relative susceptibility [9] does the source give for `C[C@H](O)[C@H]1C(=O)N2C(C(=O)O)=C(c3ccc(CN)cc3)C[C@H]12` here?
A: 0.02

Q: Which MIC [1] does the source give for `C[C@@H](O)[C@H]1C(=O)N2C(C(=O)[O-])=C(c3ccc(O)cc3)C[C@H]12.[K+]` here?
A: 7.5 µg/mL

Q: And the MIC [2]?
A: 0.7 µg/mL

Q: And the MIC [3]?
A: 8 µg/mL

Q: And the MIC [4]?
A: 0.4 µg/mL

Q: What about the MIC [5] of the same compound?
A: 2.3 µg/mL

Q: What about the MIC [6] of the same compound?
A: 1.7 µg/mL

Q: And the MIC [7]?
A: 2.8 µg/mL

Q: And the MIC [8]?
A: 0.06 µg/mL

Q: And the Relative susceptibility [9]?
A: 0.2

Q: With `O=C(O)C1=C(c2cccnc2)CC2CC(=O)N12` (stereo not given) as the compound, how does the MIC [1] read?
A: 0.15 µg/mL (≈ 0.652 µM)

Q: What about the MIC [2] of the same compound?
A: 0.02 µg/mL (≈ 0.0869 µM)

Q: What about the MIC [3] of the same compound?
A: 0.03 µg/mL (≈ 0.13 µM)

Q: What about the MIC [4] of the same compound?
A: 0.002 µg/mL (≈ 0.00869 µM)

Q: What about the MIC [5] of the same compound?
A: 0.01 µg/mL (≈ 0.0434 µM)

Q: And the MIC [6]?
A: 0.02 µg/mL (≈ 0.0869 µM)

Q: What about the MIC [7] of the same compound?
A: 0.01 µg/mL (≈ 0.0434 µM)

Q: And the MIC [8]?
A: 0.1 µg/mL (≈ 0.434 µM)

Q: And the Relative susceptibility [9]?
A: 0.3

Q: With `C[C@@H](O)[C@H]1C(=O)N2C(C(=O)[O-])=C(c3cccnc3)C[C@H]12.[K+]` as the compound, how does the MIC [1] read?
A: 6 µg/mL

Q: What about the MIC [2] of the same compound?
A: 7 µg/mL

Q: What about the MIC [3] of the same compound?
A: 17 µg/mL

Q: And the MIC [4]?
A: 1.5 µg/mL

Q: And the MIC [5]?
A: 28 µg/mL

Q: And the MIC [6]?
A: 20 µg/mL

Q: And the MIC [7]?
A: 9 µg/mL

Q: And the MIC [8]?
A: 0.05 µg/mL

Q: What about the Relative susceptibility [9] of the same compound?
A: 0.4

Q: With `C[C@@H](O)[C@H]1C(=O)N2C(C(=O)O)=C(c3ccc(CN)cc3)[C@H](C)[C@H]12` as the compound, how does the MIC [1] read?
A: 3 µg/mL (≈ 9.48 µM)

Q: And the MIC [2]?
A: 1.7 µg/mL (≈ 5.37 µM)

Q: And the MIC [3]?
A: 2 µg/mL (≈ 6.32 µM)

Q: What about the MIC [4] of the same compound?
A: 0.4 µg/mL (≈ 1.26 µM)

Q: What about the MIC [5] of the same compound?
A: 6.5 µg/mL (≈ 20.5 µM)

Q: And the MIC [6]?
A: 2.5 µg/mL (≈ 7.9 µM)

Q: What about the MIC [7] of the same compound?
A: 1.6 µg/mL (≈ 5.06 µM)

Q: What about the MIC [8] of the same compound?
A: 0.13 µg/mL (≈ 0.411 µM)

Q: What about the Relative susceptibility [9] of the same compound?
A: 0.07

Q: With `C[C@@H](O)[C@H]1C(=O)N2C(C(=O)[O-])=C(c3ccc(CO)cc3)[C@H](C)[C@H]12.[K+]` as the compound, how does the MIC [1] read?
A: 1.4 µg/mL

Q: And the MIC [2]?
A: 0.7 µg/mL

Q: And the MIC [3]?
A: 5.3 µg/mL

Q: And the MIC [4]?
A: 0.2 µg/mL

Q: And the MIC [5]?
A: 1.2 µg/mL

Q: What about the MIC [6] of the same compound?
A: 1.1 µg/mL

Q: What about the MIC [7] of the same compound?
A: 0.9 µg/mL

Q: What about the MIC [8] of the same compound?
A: 0.02 µg/mL

Q: And the Relative susceptibility [9]?
A: 0.22

Q: Which results are given for `C[C@@H](O)[C@H]1C(=O)N2C(C(=O)O)=C(c3ccc(CN)nc3)C[C@H]12`?
A: MIC [1]: 8 µg/mL (≈ 26.4 µM); MIC [2]: 3 µg/mL (≈ 9.89 µM); MIC [3]: 3.2 µg/mL (≈ 10.5 µM); MIC [4]: 1.9 µg/mL (≈ 6.26 µM); MIC [5]: 5.3 µg/mL (≈ 17.5 µM); MIC [6]: 5.7 µg/mL (≈ 18.8 µM); MIC [7]: 3 µg/mL (≈ 9.89 µM); MIC [8]: 0.2 µg/mL (≈ 0.659 µM); Relative susceptibility [9]: 0.1

Q: `O=C(O)C1=C(c2ccccc2)CC2CC(=O)N12` (stereo not given) was tested. Which MIC [1] did it give?
A: 1 µg/mL (≈ 4.36 µM)

Q: What about the MIC [2] of the same compound?
A: 0.04 µg/mL (≈ 0.174 µM)

Q: And the MIC [3]?
A: 0.03 µg/mL (≈ 0.131 µM)

Q: What about the MIC [4] of the same compound?
A: 0.02 µg/mL (≈ 0.0872 µM)

Q: What about the MIC [5] of the same compound?
A: 0.01 µg/mL (≈ 0.0436 µM)

Q: And the MIC [6]?
A: 0.2 µg/mL (≈ 0.872 µM)

Q: And the MIC [7]?
A: 0.1 µg/mL (≈ 0.436 µM)

Q: What about the MIC [8] of the same compound?
A: 0.03 µg/mL (≈ 0.131 µM)

Q: And the Relative susceptibility [9]?
A: 0.35

Q: How did the MIC [1] turn out when `C[C@@H](O)[C@H]1C(=O)N2C(C(=O)[O-])=C(c3ccccc3)[C@H](C)[C@H]12.[K+]` was run?
A: 2 µg/mL

Q: What about the MIC [2] of the same compound?
A: 0.3 µg/mL

Q: What about the MIC [3] of the same compound?
A: 3.5 µg/mL

Q: What about the MIC [4] of the same compound?
A: 0.2 µg/mL

Q: And the MIC [5]?
A: 1 µg/mL

Q: And the MIC [6]?
A: 0.3 µg/mL

Q: What about the MIC [7] of the same compound?
A: 0.5 µg/mL

Q: What about the MIC [8] of the same compound?
A: 0.02 µg/mL

Q: And the Relative susceptibility [9]?
A: 0.25

Q: With `C[C@@H](O)[C@H]1C(=O)N2C(C(=O)[O-])=C(c3ccc(CO)cc3)C[C@H]12.[K+]` as the compound, how does the MIC [1] read?
A: 5 µg/mL

Q: And the MIC [2]?
A: 2.3 µg/mL

Q: What about the MIC [3] of the same compound?
A: 15 µg/mL

Q: What about the MIC [4] of the same compound?
A: 1 µg/mL

Q: And the MIC [5]?
A: 7 µg/mL

Q: What about the MIC [6] of the same compound?
A: 4 µg/mL

Q: And the MIC [7]?
A: 2 µg/mL

Q: What about the MIC [8] of the same compound?
A: 0.02 µg/mL

Q: And the Relative susceptibility [9]?
A: 0.28
